Experimental findings from ChEMBL document CHEMBL1165965, “Synthesis and structure-activity relationships of 1,2,3,4-tetrahydropyrido[2,3-b]pyrazines as potent and selective inhibitors of the anaplastic lymphoma kinase” (Bioorg Med Chem, 2010) are described below.

Experiment [1] has as its system Mast/stem cell growth factor receptor Kit (Homo sapiens), P10721 [V559D]. The experiment is described as follows: Inhibition of KIT V559D mutant at 1 uM. The essentials: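 Single-concentration screen on the Ambit KINOMEscan platform, run against a panel of 250–400 kinases. Per-kinase inhibition was also summarized as S(90), the fraction of kinases inhibited by more than 90%.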

For experiment [2], the target named is Serine/threonine-protein kinase PLK3 (Homo sapiens) (UniProt Q9H4B4). As to the kind of experiment: Inhibition of PLK3 at 1 uM.
Experiment [3] deals with T1, Serine/threonine-protein kinase D3 (Homo sapiens) (UniProt O94806).
T1 sequence (whole entry): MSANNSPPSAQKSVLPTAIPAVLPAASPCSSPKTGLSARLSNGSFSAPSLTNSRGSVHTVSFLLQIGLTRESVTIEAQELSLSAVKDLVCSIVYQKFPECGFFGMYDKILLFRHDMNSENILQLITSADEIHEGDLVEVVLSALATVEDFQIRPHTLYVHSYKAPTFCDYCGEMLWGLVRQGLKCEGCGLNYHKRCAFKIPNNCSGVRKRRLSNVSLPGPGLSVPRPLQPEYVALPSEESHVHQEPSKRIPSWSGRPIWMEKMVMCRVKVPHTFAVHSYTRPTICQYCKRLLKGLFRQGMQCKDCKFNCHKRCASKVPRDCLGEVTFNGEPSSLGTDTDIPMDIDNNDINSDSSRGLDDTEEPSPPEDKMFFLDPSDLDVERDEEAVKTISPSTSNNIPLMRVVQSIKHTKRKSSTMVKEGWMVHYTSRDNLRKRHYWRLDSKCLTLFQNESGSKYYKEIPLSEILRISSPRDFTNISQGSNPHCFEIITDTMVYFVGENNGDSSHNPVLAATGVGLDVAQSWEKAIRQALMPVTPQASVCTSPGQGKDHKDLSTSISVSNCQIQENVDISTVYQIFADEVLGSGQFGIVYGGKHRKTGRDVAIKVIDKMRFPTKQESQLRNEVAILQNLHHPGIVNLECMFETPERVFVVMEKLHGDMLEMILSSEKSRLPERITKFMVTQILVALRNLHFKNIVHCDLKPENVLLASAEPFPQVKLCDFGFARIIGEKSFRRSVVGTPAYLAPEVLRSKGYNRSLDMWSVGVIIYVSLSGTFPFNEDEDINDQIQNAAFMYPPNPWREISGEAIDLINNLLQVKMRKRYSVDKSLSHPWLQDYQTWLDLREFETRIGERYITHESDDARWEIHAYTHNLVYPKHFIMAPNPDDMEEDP
The experiment is described as follows: Inhibition of PRKD3 at 1 uM.

Experiment [4] concerns the target T2, Testis-specific serine/threonine-protein kinase 1 (Homo sapiens) (UniProt Q9BXA7).
T2 sequence (whole entry): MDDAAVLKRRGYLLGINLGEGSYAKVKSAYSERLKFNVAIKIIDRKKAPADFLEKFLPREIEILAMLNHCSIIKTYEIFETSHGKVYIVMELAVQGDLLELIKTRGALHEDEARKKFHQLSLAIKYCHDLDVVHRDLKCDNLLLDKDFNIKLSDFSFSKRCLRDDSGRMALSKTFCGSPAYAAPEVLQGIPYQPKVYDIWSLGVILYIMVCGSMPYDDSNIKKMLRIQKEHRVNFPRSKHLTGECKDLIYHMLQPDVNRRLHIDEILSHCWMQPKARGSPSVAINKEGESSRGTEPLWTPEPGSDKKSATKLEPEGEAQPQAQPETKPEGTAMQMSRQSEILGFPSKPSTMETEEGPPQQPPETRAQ
As to the kind of experiment: Inhibition of TSSK1B at 1 uM.

Experiment [5] deals with Wee1-like protein kinase 2 (Homo sapiens) (UniProt P0C1S8). The experiment is described as follows: Inhibition of WEE2 at 1 uM.
For experiment [6], the system named is Tyrosine-protein kinase ABL1 (Homo sapiens), P00519 [Q252H]. The experiment is described as follows: Inhibition of ABL1 Q252H mutant at 1 uM. The essentials: (§1)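 Ambit KINOMEscan screen at a single concentration across a 250–400 kinase panel, recorded as percent inhibition. Selectivity was expressed as S(90), the fraction of kinases inhibited >90%.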
The target in experiment [7] is T3, Atypical kinase COQ8B, mitochondrial (Homo sapiens) (UniProt Q96D53).
T3 sequence (whole entry): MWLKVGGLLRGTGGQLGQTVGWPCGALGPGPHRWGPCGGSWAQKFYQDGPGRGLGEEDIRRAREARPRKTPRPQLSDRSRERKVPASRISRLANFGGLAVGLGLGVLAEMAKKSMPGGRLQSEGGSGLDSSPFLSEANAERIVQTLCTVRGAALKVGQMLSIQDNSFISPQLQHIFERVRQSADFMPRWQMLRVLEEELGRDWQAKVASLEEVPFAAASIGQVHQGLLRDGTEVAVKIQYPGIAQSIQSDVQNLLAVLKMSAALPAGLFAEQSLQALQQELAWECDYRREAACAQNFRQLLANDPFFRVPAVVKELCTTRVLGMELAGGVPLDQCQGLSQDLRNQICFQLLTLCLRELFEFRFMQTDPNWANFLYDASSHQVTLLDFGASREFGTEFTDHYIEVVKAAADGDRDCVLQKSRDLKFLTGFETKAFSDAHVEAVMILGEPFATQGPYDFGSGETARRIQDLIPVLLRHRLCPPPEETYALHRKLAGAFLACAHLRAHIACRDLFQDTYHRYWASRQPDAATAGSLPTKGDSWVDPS
As to the kind of experiment: Inhibition of ADCK4 at 1 uM. The essentials:
as §1

Experiment [8] has as its target Serine/threonine-protein kinase/endoribonuclease IRE1 (Homo sapiens) (UniProt O75460). As to the kind of experiment: Inhibition of ERN1 at 1 uM.
In experiment [9] the target is T4, Homeodomain-interacting protein kinase 4 (Homo sapiens) (UniProt Q8NE63).
T4 sequence (whole entry): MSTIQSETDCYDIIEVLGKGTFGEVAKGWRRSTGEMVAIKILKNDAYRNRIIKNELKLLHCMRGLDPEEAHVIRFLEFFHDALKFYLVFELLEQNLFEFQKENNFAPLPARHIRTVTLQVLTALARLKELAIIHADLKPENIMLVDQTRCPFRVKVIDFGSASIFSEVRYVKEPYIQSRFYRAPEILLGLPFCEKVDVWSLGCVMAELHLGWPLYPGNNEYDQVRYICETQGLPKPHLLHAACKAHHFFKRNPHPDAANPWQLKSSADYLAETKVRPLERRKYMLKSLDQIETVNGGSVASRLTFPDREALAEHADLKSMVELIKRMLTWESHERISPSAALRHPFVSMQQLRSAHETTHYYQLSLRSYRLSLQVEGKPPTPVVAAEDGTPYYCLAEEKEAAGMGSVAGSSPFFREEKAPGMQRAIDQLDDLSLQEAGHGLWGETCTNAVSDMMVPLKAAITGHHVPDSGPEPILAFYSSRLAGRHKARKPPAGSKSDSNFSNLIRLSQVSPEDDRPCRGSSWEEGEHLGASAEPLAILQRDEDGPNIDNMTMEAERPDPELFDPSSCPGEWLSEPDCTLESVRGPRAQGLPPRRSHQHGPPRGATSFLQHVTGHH
The experiment is described as follows: Inhibition of HIPK4 at 1 uM.

Sequence of Wee1-like protein kinase 2 (Homo sapiens) (P0C1S8 whole entry, looked up): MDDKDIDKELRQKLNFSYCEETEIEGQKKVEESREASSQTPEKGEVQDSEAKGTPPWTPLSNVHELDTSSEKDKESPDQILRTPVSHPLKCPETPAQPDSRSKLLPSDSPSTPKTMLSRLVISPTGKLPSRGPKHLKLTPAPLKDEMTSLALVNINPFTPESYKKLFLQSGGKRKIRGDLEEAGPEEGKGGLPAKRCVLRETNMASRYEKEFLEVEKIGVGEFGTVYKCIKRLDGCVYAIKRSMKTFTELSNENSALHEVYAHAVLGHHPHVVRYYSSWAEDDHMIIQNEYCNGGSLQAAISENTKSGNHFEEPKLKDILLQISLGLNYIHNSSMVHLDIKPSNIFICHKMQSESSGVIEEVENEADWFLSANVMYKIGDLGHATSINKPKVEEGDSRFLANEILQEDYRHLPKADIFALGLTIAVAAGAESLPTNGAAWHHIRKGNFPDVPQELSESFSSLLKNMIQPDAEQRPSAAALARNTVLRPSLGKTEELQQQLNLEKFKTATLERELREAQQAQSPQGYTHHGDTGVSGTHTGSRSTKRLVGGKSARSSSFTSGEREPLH
Sequence of Serine/threonine-protein kinase/endoribonuclease IRE1 (Homo sapiens) (O75460 19-977 limits assumed): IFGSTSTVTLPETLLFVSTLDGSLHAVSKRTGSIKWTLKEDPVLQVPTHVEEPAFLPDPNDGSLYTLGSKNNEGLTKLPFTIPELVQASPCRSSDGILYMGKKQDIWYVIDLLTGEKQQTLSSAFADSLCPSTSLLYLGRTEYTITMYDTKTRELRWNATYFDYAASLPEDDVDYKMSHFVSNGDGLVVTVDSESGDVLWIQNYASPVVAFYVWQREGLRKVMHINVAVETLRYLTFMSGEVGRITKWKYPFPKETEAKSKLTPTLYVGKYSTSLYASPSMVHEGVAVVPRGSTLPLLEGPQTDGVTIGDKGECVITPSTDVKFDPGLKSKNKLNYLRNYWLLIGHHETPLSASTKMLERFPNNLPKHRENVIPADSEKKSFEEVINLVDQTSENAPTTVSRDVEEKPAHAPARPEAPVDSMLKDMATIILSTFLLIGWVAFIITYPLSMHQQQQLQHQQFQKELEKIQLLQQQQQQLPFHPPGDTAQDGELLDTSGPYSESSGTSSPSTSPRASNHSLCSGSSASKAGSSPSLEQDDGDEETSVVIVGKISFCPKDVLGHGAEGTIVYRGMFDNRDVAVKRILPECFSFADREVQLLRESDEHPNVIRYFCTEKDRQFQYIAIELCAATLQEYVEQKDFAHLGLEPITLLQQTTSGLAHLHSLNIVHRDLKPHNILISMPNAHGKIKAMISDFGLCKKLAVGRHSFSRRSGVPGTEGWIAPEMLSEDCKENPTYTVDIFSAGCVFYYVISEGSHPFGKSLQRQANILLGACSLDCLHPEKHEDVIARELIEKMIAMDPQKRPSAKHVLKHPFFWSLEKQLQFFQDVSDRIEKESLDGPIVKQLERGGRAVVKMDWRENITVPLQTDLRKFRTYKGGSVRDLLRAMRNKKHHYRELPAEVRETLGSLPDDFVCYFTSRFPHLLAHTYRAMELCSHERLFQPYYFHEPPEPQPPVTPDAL
Sequence of Serine/threonine-protein kinase PLK3 (Homo sapiens) (Q9H4B4 whole entry, looked up): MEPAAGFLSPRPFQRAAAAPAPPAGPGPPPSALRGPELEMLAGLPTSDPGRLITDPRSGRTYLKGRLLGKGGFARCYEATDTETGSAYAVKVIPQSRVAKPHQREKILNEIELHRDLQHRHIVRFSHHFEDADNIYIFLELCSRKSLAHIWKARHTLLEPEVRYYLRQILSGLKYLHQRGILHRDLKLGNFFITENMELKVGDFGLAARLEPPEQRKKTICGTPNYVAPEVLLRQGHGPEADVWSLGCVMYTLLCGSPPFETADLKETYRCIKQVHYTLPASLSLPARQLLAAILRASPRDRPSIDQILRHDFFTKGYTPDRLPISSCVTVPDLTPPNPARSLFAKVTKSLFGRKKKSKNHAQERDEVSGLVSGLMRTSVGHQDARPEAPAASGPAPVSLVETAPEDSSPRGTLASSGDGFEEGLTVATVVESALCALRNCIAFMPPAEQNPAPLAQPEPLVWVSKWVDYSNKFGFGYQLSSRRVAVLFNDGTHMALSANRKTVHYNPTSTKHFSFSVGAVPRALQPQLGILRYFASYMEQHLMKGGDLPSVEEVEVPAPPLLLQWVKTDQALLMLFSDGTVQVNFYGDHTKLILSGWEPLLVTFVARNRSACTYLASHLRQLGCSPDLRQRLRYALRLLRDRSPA
Sequence of Mast/stem cell growth factor receptor Kit (Homo sapiens), P10721 [V559D] (P10721 whole entry V559D): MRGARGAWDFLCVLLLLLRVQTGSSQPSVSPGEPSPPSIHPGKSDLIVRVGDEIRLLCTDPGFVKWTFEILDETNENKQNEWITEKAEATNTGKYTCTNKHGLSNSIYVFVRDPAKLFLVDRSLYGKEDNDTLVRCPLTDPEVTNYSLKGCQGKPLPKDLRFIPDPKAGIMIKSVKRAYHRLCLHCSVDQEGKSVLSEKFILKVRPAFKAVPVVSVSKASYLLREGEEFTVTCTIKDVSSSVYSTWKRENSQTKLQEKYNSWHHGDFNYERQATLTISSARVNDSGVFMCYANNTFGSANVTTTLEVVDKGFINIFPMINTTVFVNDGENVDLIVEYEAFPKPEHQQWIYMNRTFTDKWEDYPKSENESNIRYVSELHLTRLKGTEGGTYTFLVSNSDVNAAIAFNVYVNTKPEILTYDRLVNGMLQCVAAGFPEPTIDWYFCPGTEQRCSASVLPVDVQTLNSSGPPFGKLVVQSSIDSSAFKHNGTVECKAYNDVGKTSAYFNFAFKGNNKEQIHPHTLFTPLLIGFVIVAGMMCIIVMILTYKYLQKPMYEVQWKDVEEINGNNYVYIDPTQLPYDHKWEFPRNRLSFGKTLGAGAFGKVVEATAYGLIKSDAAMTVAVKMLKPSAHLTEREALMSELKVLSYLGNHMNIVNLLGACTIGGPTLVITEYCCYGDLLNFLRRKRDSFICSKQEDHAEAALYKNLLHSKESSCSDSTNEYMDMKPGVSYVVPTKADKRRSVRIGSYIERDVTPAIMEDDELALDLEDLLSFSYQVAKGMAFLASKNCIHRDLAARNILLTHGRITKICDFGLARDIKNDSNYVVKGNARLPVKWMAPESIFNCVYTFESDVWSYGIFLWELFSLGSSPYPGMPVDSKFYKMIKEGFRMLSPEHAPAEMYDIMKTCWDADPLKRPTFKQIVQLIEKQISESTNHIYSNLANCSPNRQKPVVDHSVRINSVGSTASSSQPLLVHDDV

`FC(F)(F)c1ccc(Cl)cc1CN1CCNc2ncc(-c3ccnc(N4CCNCC4)c3)cc21`: the inhibition (in general, how much of the control response was suppressed) in experiment [1] is 97%; in experiment [2], < 50%; in experiment [3] it was < 50%; in experiment [4] it was < 50%; in experiment [5], < 50%; in experiment [6], < 50%. The inhibition in experiment [7], in experiment [8] and in experiment [9] was < 50% throughout.
As to `CN1CCN(c2ccc(-c3cnc4c(c3)N(Cc3cc(Cl)ccc3Cl)CCN4)cn2)CC1`, the inhibition in [1] is 82%; in experiment [2], < 50%; in experiment [3] it was < 50%; in [4], < 50%; in experiment [5] it was < 50%; in [6] it was < 50%. In addition, the inhibition in experiment [7], in experiment [8] and in experiment [9] was < 50% in each case.
Turning to `COC1CCN(C(=O)c2ccc(-c3cnc4c(c3)N(Cc3cc(Cl)ccc3C(F)(F)F)CCN4)cc2)CC1`, the inhibition in [1], in experiment [2], in experiment [6] and in [7] was < 50% in each case.
Take `O=C(c1ccc(-c2cnc3c(c2)N(Cc2cc(Cl)ccc2C(F)(F)F)CCN3)cc1)N1CCCCC1`: the inhibition in experiment [1], in experiment [2], in [6] and in experiment [7] was < 50% each time.
Regarding `O=C(O)c1ccc(-c2cnc3c(c2)N(Cc2cc(Cl)ccc2C(F)(F)F)CCN3)cc1`, the inhibition in experiment [1], in experiment [2], in [6] and in experiment [7] was < 50% in each case.
Regarding `CN1CCN(c2ccc(-c3cnc4c(c3)N(Cc3cc(F)ccc3F)CCN4)cn2)CC1`, the inhibition in experiment [1], in experiment [2], in experiment [3], in [4], in experiment [5] and in [6] was < 50% throughout. Also, the inhibition in experiment [7], in experiment [8] and in [9] was < 50% throughout.
`O=C(c1ccc(-c2cnc3c(c2)N(Cc2cc(Cl)ccc2C(F)(F)F)CCN3)cc1)N1CCC(N2CCCC2)CC1`: the inhibition in experiment [1] was 91.9%; in experiment [2], < 50%; in [6] it was 63%; in [7], < 50%.
As for `CN1CCN(c2ccc(-c3cnc4c(c3)N(Cc3c(F)ccc(F)c3Cl)CCN4)cn2)CC1`, the inhibition is 69% in experiment [1]; < 50% in experiment [2]; < 50% in experiment [3]; < 50% in [4]; < 50% in [5]; 72% in experiment [6]. Besides, the inhibition in experiment [7], in experiment [8] and in [9] was < 50% in each case.
As to `CC(=O)N1CCN(c2cc(-c3cnc4c(c3)N(Cc3cc(Cl)ccc3C(F)(F)F)CCN4)ccn2)CC1`, the inhibition in [1], in [2], in experiment [3], in [4], in [5] and in experiment [6] was < 50% each time. Further, the inhibition in experiment [7], in [8] and in [9] was < 50% in each case.
Regarding `CN1CCN(c2ccc(-c3cnc4c(c3)N(Cc3cc(Cl)ccc3C(F)(F)F)CCN4)cn2)CC1`, the inhibition in experiment [1], in experiment [2], in [3], in experiment [4], in experiment [5] and in [6] was < 50% each time. The inhibition in [7], in experiment [8] and in experiment [9] was < 50% throughout.
